Only some compounds are listed: those with a hit (about 0.58% of all), similar ones and a draw of the others.
miR122 inh = inhibitors of miR-122 in Huh7 cells; Huh7 miR-122 Renilla luciferase sensor, 48 h; neutral wells = 0, positive control = 100; activation (reporter increase), % at 12.5 µM; hit rate 0.3% among 340,000;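 active = mean replicate activation score at least 90 and every replicate individually at or above 90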;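 also: higher luciferase means less miR-122 activity so hits act as miR-122 inhibitors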
PglD DTNB = PglD (C. jejuni) enzyme inhibition; purified PglD enzyme, DTNB colorimetric CoA detection; inhibition, % at 12.5 µM; hit rate 0.098% among 360,000; AID 602405; in the data active = inhibition above about 16%, passing the limit was not always enough
PDI inh = inhibitors of human protein disulfide isomerase; P07237; PDI insulin aggregation turbidity, A650, 90 min; inhibition, % at 10 µM; hit rate 0.052% among 350,000; AID 588391;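 active = mean inhibition across replicates of 30% or more, whatever share of single replicates reach that level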
PvdQ acylase = P. aeruginosa PvdQ acylase inhibition | purified PvdQ acylase, fluorescence plate reader | inhibition, % at 10 µM | hit rate 0.063% among 340,000 | AID 488965; in the data active = inhibition above about 30%, passing the limit was not always enough;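 also: 0% = vehicle neutral wells and 100% = reference inhibitor wells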
Cneo AK release = causes C. neoformans cell lysis; adenylate kinase release luminescence, 4 h; normalised: neutral wells 0, clomiphene wells 100; lysis activity, % at 15 µM; hit rate 0.2% among 360,000; AID 651654;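 active = mean lysis activity across replicates of at least 80%, whatever share of replicates individually reach that level; inactive = mean lysis activity below 80%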
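Signal: Adenylate kinase release luminescence | Assay system: Log-phase Cryptococcus neoformans yeast cells | Input: Cells at 5 × 10^6 per mL | Buffer or medium: Fresh YPD growth medium | Compound: Single dose | Schedule: Static 4 h at 37 °C with compound, 1 h detection | Controls: Clomiphene | Read-out: Luminescence rise reflecting yeast cell lysis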
ERp5 block = ERp5 (human) disulfide isomerase inhibition; Q15084; ERp5 insulin aggregation, absorbance 650 nm, 90 min; inhibition, % at 9.99 µM; hit rate 0.05% among 350,000; AID 651711;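 active = mean replicate inhibition above about 25%, with every replicate also reaching it, limit read from the data, passing the limit was not always enough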
Target sequence (Q15084 whole entry, looked up): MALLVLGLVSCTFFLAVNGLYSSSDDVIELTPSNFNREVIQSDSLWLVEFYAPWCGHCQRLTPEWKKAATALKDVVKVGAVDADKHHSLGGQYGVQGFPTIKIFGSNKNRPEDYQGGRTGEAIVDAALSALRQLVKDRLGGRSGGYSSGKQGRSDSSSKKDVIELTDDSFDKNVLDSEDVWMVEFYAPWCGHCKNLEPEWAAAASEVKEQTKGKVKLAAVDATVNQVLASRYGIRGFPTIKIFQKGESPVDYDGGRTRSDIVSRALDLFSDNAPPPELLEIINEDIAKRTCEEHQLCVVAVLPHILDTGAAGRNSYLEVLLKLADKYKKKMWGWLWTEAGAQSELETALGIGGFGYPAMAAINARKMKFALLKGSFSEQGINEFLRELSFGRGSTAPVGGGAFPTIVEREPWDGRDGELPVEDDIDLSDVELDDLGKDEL
* hit, by the source's call; / = no result shown; ! = not confirmed by another sample; [ ] = another dose, or the depositor's remark.

SMILES | miR122 inh | PglD DTNB | PDI inh | PvdQ acylase | Cneo AK release | ERp5 block
CC(C)NC(=O)Nc1ccc2c(c1)C(=O)N([C@@H](C)CO)C[C@H](C)[C@@H](CN(C)Cc1ccc3c(c1)OCO3)OCCCC[C@@H](C)O2 | 3.8[16.7 µM] | 1.4 | / | / | 101.7* | -6.2
O=C(C[C@H]1CC[C@H]2[C@@H](COC[C@H](O)CN2Cc2cccc(C(F)(F)F)c2)O1)NCc1ccccc1 | -4.0[16.7 µM] | -0.2 | / | / | -0.6 | -0.3
O=C(C[C@@H]1CC[C@@H]2[C@H](COC[C@H](O)CN2S(=O)(=O)c2ccc(Oc3ccccc3)cc2)O1)NC1CCC1 | 8.6[16.7 µM] | 3.3 | / | / | 95.1* | -2.1
CCC(=O)N1[C@@H]2Cn3c(cccc3=O)[C@H]1[C@@H](C(=O)NCc1ccccc1)[C@@H]2CO | 20.8[16.7 µM] | -0.2 | / | / | 99.4* | -2.1
Cc1cc2[nH]c(=O)c(=O)[nH]c2cc1S(=O)(=O)Nc1ccccc1F | -5.3 | 7.7 | / | -8.0 | 0.1 | -6.5
O=C(c1ccccc1)N1CC(=O)N2[C@H](CO)[C@@H](c3ccc(C#CCC4CCCC4)cc3)[C@@H]2C1 | / | / | / | / | / | 1.8
Nn1c(C2CCCCC2)nc2ccccc2c1=O | -1.7 | -0.7 | -3.0 | -20.0 | -0.6 | -0.1
O=C(C[C@@H]1CC[C@@H]2[C@H](COC[C@H](O)CN2C(=O)C2CCCC2)O1)NCc1ccncc1 | 48.0[16.7 µM] | -5.0 | / | / | 5.5 | -21.3
CCC(=O)N1CC2(C1)[C@H](c1ccc(-c3cccc(OC)c3)cc1)[C@@H](CO)N2C(C)=O | / | / | / | / | / | -2.2
CN1c2ccc(-c3cccc(F)c3)cc2[C@H]2[C@H](CCN2C(=O)c2ccccc2F)[C@H]1CO | 106.7*[16.7 µM] | 5.2 | / | / | -11.5 | -3.8
CCCN1C[C@H](C)[C@@H](OC)CN(C)C(=O)c2cc(NC(=O)c3cccc(F)c3)ccc2OC[C@H]1C | -1.8[16.7 µM] | -1.7 | / | / | 116.9* | -0.3
C[C@H](CO)N1C[C@H](C)[C@@H](CN(C)CC2CCCCC2)Oc2c(NC(=O)C3CC3)cccc2C1=O | 113.7*![16.7 µM] | 3.1 | 8.2 | -9.8 | 0.0 | 7.4
O=C(C[C@@H]1C=C[C@@H](NC(=O)Nc2cc(F)ccc2F)[C@H](CO)O1)NCCCN1CCOCC1 | -5.1[16.7 µM] | 3.3 | / | / | 102.7* | -4.5
Cc1ccc(-c2ccc([C@H]3[C@H](CO)N4C(=O)CN(C(=O)Nc5ccc(F)cc5)C[C@@H]34)cc2)cc1 | / | / | / | / | / | -1.8
O=C(c1cccnc1)N1CCCCN2[C@H](CO)[C@H](c3ccc(C#Cc4ccccc4)cc3)[C@H]2C1 | 5.1[16.7 µM] | -2.1 | / | / | -1.1 | /
CCn1ncc(/C=N\NC(=O)c2ccc3c(c2)c(C)c(C)n3Cc2ccccc2)c1C | 9.6 | 3.3 | 1.8 | 5.8 | 0.1 | /
CC(C)NC(=O)Nc1ccc2c(c1)C(=O)N([C@@H](C)CO)C[C@@H](C)[C@H](CN(C)Cc1ccncc1)OCCCC[C@@H](C)O2 | -1.0[16.7 µM] | -0.1 | / | / | 111.4* | 1.5
COc1cc(NS(=O)(=O)c2csc(C(N)=O)c2)cc(OC)c1 | 99.3* | 2.2 | -1.1 | 0.3 | -1.3 | 1.6
COc1ccc(NS(=O)(=O)c2cc(-c3cnc(C4CC4)o3)ccc2C)cc1 | 292.9* | 6.8 | 6.6 | -9.8 | 0.4 | 6.5
C[C@H]1CN([C@@H](C)CO)C(=O)c2ccccc2-c2ccccc2CO[C@@H]1CN(C)C(=O)Nc1cccc(C(F)(F)F)c1 | / | -0.6 | / | / | 45.1 | -6.6
CC(C)CC#Cc1ccc([C@@H]2[C@@H](CO)N3C(=O)CN(S(=O)(=O)c4cccc(F)c4)C[C@@H]23)cc1 | / | / | / | / | / | -1.9
CCOc1ccc(NS(=O)(=O)c2cc(NC(=O)CCC(=O)c3cccs3)ccc2Cl)cc1 | / | / | -4.4 | -7.5 | / | -4.5
CC(=O)N(C)C[C@@H]1Oc2cc(C3=CCCCC3)ccc2S(=O)(=O)N([C@@H](C)CO)C[C@@H]1C | -2.0[16.7 µM] | / | / | / | / | /
C[C@H]1CN([C@@H](C)CO)C(=O)Cc2cc(NC(=O)NC3CCCCC3)ccc2O[C@@H]1CN(C)Cc1ccccc1 | 1.6[16.7 µM] | -3.6 | / | / | 9.5 | -2.6
CCCNC(=O)N1C[C@H](C)[C@@H](OC)CN(C)C(=O)c2cc(NC(C)=O)ccc2OC[C@@H]1C | 1.0[16.7 µM] | -4.8 | / | / | 0.3 | -4.4
SMILES | miR122 inh | PglD DTNB | PDI inh | PvdQ acylase | Cneo AK release | ERp5 block
CC(Oc1ccc(Cl)cc1)c1ccnn1S(=O)(=O)c1ccc(Cl)cc1 (configuration not stated) | 110.8* | -5.5 | -0.5 | -12.9 | -0.2 | /
CC(=O)Nc1nc2c(s1)CCc1ccccc1-2 | 3.9 | 1.7 | 19.9 | -7.4 | -1.0 | 2.4
CC(=O)Nc1ccc(NS(=O)(=O)c2ccc(-c3cnc(C4CC4)o3)cc2)cc1 | -4.6 | 0.4 | 4.6 | -11.0 | 0.4 | 2.3
COCC(=O)Nc1ccc2c(c1)[C@H]1C[C@@H](CC(=O)NCc3ccc(OC)cc3)O[C@@H](CO)[C@H]1O2 | 5.0[16.7 µM] | 2.5 | / | / | 0.0 | 6.9
COc1ccc(NS(=O)(=O)c2ccc(N3CCOCC3)c(NC(=O)c3cccc(F)c3)c2)cc1 | 189.8* | / | 10.7 | -11.9 | / | /
C[C@@H]1CN([C@H](C)CO)C(=O)c2cc(NS(=O)(=O)c3ccccc3)ccc2O[C@H]1CN(C)C(=O)NC1CCCCC1 | 40.5[16.7 µM] | 0.3 | / | / | 95.9* | 1.1
Cc1noc(C)c1NC(=O)Nc1ccc2c(c1)C(=O)N([C@H](C)CO)C[C@H](C)[C@H](CN(C)CC1CCCCC1)OCCCC[C@@H](C)O2 | -3.1[16.7 µM] | -0.7 | / | / | -1.9 | -1.6
C#CCOCCOCCOCCNc1nc(N2CCN(C(=O)C(Cc3cc4ccccc4[nH]3)n3cc(C(N)C(C)CC)nn3)CC2)nc(N2CCN(C(=O)C(Cc3cc4ccccc4[nH]3)n3cc(C(N)C(C)CC)nn3)CC2)n1 (configuration not stated) | / | -1.9 | 54.9* | -0.9 | 0.5 | /
O=C(Nc1nc2ccc(Cl)cc2s1)c1ccco1 | 116.1* | 1.4 | -17.0 | 5.5 | -4.5 | /
C[C@@H]1CN([C@H](C)CO)C(=O)Cc2cc(NC(=O)Nc3ccc4c(c3)OCO4)ccc2O[C@@H]1CN(C)C(=O)Nc1cccc2ccccc12 | 128.6*[16.7 µM] | 0.4 | / | / | 0.1 | 3.7
COc1ccc(OC)c(Nc2cc(C)nc3nc(C)nn23)c1 | 106.8* | 0.3 | / | -4.5 | 0.3 | 4.5
C[C@@H]1CN([C@H](C)CO)C(=O)Cc2cc(NC(=O)Nc3cccc4ccccc34)ccc2O[C@@H]1CN(C)C(=O)Nc1cccc2ccccc12 | 99.2*[16.7 µM] | 3.8 | / | / | -5.0 | 52.0*
CCOc1ccc(N2C(=O)Nc3ccccc3C2(O)C(=O)NCc2ccc3c(c2)OCO3)cc1 (configuration not stated) | 171.2* | -4.2 | 1.6 | -1.7 | -0.7 | /
C[C@H]1CN([C@@H](C)CO)C(=O)c2cc(C3=CCCC3)cnc2O[C@@H]1CN(C)S(=O)(=O)c1cn(C)cn1 | -2.9[16.7 µM] | -0.6 | / | / | -2.4 | 2.1
COc1ccc(C(C#N)c2ccc(Cl)nn2)cc1 (configuration not stated) | -0.9 | / | -9.1 | 46.1* | / | -1.3
O=S(=O)(/C=C/c1ccccc1)Nc1ccc(F)cc1 | / | / | -3.6 | -17.2 | / | -2.8
OC[C@H]1[C@@H](c2ccc(-c3cncnc3)cc2)[C@@H]2CN(CC3CCOCC3)CCCCN12 | 9.2[16.7 µM] | 1.7 | / | / | -0.5 | 1.8
COc1ccc([Si](C)(C)[C@@H]2[C@@H](CCn3cc(CCO)nn3)O[C@]3(C(=O)N(c4ccccc4)c4ccccc43)[C@H]2C)cc1 | / | 5.0 | / | / | 1.0 | 3.4
C[C@H]1CN([C@@H](C)CO)C(=O)c2cc(NC(=O)Cc3cn(C)c4ccccc34)ccc2O[C@@H]1CN(C)CC1CC1 | / | / | / | / | / | 4.4
COc1ccccc1NC(=S)NCC1CCCCC1 | 181.6* | -2.7 | 11.1 | -6.6 | 5.7 | -0.2
Cc1ccc(C(=O)N2CCc3ccccc3C2)cc1S(=O)(=O)N1CCOCC1 | 2.5 | -1.8 | -7.7 | -10.9 | 2.1 | 4.4

Source: PubChem BioAssay (Broad Institute)
